The target of assay [1] is T1, rat α1β2γ2L type GABAA receptors expressed in Xenopus laevis oocytes (Rattus norvegicus, UniProt P62813+P63138). Type of assay: cell-based. To be noted: 2 µM GABA; for Potentiation, steroids 1 and 6a directly compared on the same oocyte (Figure 4): 1 and 10 µM compound, 6 to 7 oocytes; for oocyte electrophysiology, ratio of currents in presence/absence of compound: ± SEM, N ≥ 4. In a few lines: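 Rat α1β2γ2L GABAA receptors expressed in Xenopus oocytes with whole-cell recording. Currents with test compound plus 2 µM GABA were expressed as a ratio to 2 µM GABA alone, with at least four oocytes per compound. Direct gating used 10 µM compound without GABA, given as a ratio to the 2 µM GABA current. In the within-oocyte comparison, 1 or 10 µM compound was co-applied with 2 µM GABA and averaged over 6–7 oocytes.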

The test system of assay [2] is tadpole. To be noted: read-out: Tadpole LSR EC50; ± SEM; None = all animals had a swimming response at 10 µM of the test compound; cited from earlier work.
The test system of assay [3] is tadpole. To be noted: read-out: Tadpole LRR EC50; ± SEM; cited from earlier work.
Assay [4] deals with BALB/C mice. Put plainly: Anesthesia. Type of assay: in vivo, mouse. To be noted: tail vein injection.
The target in assay [5] is picrotoxin binding site on GABAA receptors. Particulars: read-out: IC50, inhibition of [35S]-TBPS binding; ± SEM; cited from earlier work.
Assay [6] concerns the target T1, rat α1β2γ2L type GABAA receptors expressed in Xenopus laevis oocytes. Particulars: 2 µM GABA, ± SEM, cited from earlier work.
In assay [7] the test system is tadpole. The experiment in a line: Tadpole loss of righting reflex. Format: in vivo. To be noted: read-out: Tadpole LRR EC50; ± SEM, N = 10 or more animals at each of five or more concentrations.
Assay [8] concerns tadpole. Put plainly: Tadpole loss of swimming reflex. Type of assay: in vivo. To be noted: ± SEM, None = all animals had a swimming response at 10 µM of the test compound.

Read-outs that look alike come from different tables or passages of the source.

Regarding `CC(=O)[C@H]1CC[C@H]2[C@@H]3CC[C@H]4C[C@H](O)CC[C@]4(C)[C@H]3C(=O)C[C@]12C` [Compound 1, (3α,5α)-3-hydroxypregnane-11,20-dione], the “Potentiation, steroids 1 and 6a directly compared on the same oocyte (Figure 4)” value in assay [1] was “potentiate to the same level”. Also, in assay [2], the EC50 was 5.48 ± 0.11 µM. For the same compound, the EC50 in assay [3] is 1.12 ± 0.14 µM. For the same compound, the “Anesthetic effect in mice” value in assay [4] (8 mg/kg, 22.5% 2-hydroxypropyl-β-cyclodextrin) is given as “very brief anesthesia”. Also, in assay [4] (mice, 16 mg/kg), the “Onset of loss of righting reflex” value is recorded as “immediate loss of righting reflex”; the “Recovery period from initial return of leg movement to righting and walking” value fell in the range of 1 to 2 min.

As for `CC(=O)C1=CC[C@H]2[C@@H]3CC[C@H]4C[C@H](O)CC[C@]4(C)[C@H]3C(=O)C[C@]12C` [Compound 2, (3α,5α)-3-hydroxypregn-16-ene-11,20-dione], the IC50 in assay [5] was 2.22 µM. The results for the “oocyte electrophysiology, ratio of currents in presence/absence of compound” value in assay [6] (0.1 µM compound), in assay [6] (1 µM compound) and in assay [6] (10 µM compound) were 0.94 ± 0.04, 0.97 ± 0.05 and 1.87 ± 0.14, respectively. For the same compound, the EC50 in assay [3] was over 10 µM.

As for `C[C@]12CC[C@@H](O)C[C@@H]1CC[C@@H]1[C@@H]2C(=O)C[C@]2(C)C(C=O)=CC[C@@H]12` [Compound 5a, (3α,5α)-3-Hydroxy-11-oxoandrost-16-ene-17-carboxaldehyde], the EC50 in assay [7] is about 3 µM. In addition, the “Tadpole LSR EC50” value in assay [8] was “None”.

Take `C[C@]12CC[C@@H](O)C[C@@H]1CC[C@H]1[C@@H]3CC[C@H](C=O)[C@@]3(C)CC(=O)[C@@H]12` [Compound 5b, (3α,5α,17β)-3-Hydroxy-11-oxoandrostane-17-carboxaldehyde]: the “Tadpole LSR EC50” value in assay [8] is reported as “None”.

For `C[C@]12CC[C@@H](O)C[C@@H]1CC[C@@H]1[C@@H]2C(=O)C[C@]2(C)/C(=C\C#N)CC[C@@H]12` [Compound 6a, [3α,5α,17(20)Z]-3-Hydroxy-11-oxopregn-17(20)-ene-21-nitrile], the “Potentiation, steroids 1 and 6a directly compared on the same oocyte (Figure 4)” value in assay [1] is “potentiate to the same level”. The “Time to loss of movement and righting reflex (onset)” value in assay [4] (mice, 8 mg/kg) was 10 to 25 s. In assay [4] (mice, 16 mg/kg), the “Onset of loss of righting reflex” value is “immediate loss of righting reflex”.

In the case of `C/C(C#N)=C1\CC[C@H]2[C@@H]3CC[C@H]4C[C@H](O)CC[C@]4(C)[C@H]3C(=O)C[C@]12C` [Compound 6c, [3α,5α,17(20)Z]-3-Hydroxy-11-oxopregn-17(20)-ene-20-carbonitrile], the EC50 in assay [8] (read-out: Tadpole LSR EC50) was under 10 µM.

For “(3α,5α)-3-Hydroxy-11-oxopregnan-21-carbonitrile [Compound 5c]”, the “oocyte electrophysiology, ratio of currents in presence/absence of compound” value in assay [1] (0.1 µM compound) is 0.91 ± 0.03; in assay [1] (1 µM compound), 1.13 ± 0.08; in assay [1] (10 µM compound), 4.67 ± 0.14. In addition, the EC50 in assay [7] amounted to 3.58 ± 1.59 µM. Besides, in assay [8], the “Tadpole LSR EC50” value is given as “None”.

What is called EC50 is the concentration needed to bring the measured effect to its halfway point. One may read the IC50 as the concentration that inhibits the measured activity by half.

Source of the values: paper PMC3794474 (Journal of medicinal chemistry, 2011).
